Source: ChEMBL document CHEMBL4017515 (J Med Chem, 2017)

Key:
[1] = Aqueous solubility of compound; format: physicochemical
[2] = test system: Staphylococcus aureus LAC; test: Inhibition of CrtN in Staphylococcus aureus USA300 LAC assessed as H2O2-induced bacterial death by measuring fold reduction in survival rate at 1 uM preincubated for 24 hrs followed by H2O2 addition measured after 30 mins by serial dilution method
Outline: (§1)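 Strain grown in TSB at 37 °C for 24 h with or without 1 μM compound, or with NAC. Cells washed in PBS and set at 4×10^6 CFU per 250 μL. H2O2 added to 1.5% final, then incubated 30 min at 37 °C with shaking at 250 rpm. Reaction quenched with 1000 U/mL catalase; survivors counted by serial dilution CFU on TSA/TSB.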

[3] = test system: Staphylococcus aureus LAC; test: Inhibition of CrtN in Staphylococcus aureus USA300 LAC assessed as bacterial death by measuring survival rate measured after 6 hrs by serial dilution method (reference value: 12%)
Outline: (§2)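 Overnight cultures in PBS (1×10^7 CFU/mL) mixed 1:9 with healthy-volunteer human whole blood (1×10^6 CFU/mL final). Held 6 h at 37 °C; surviving CFU counted by serial dilution plating on TSA/TSB.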

[4] = test system: Staphylococcus aureus subsp. aureus MW2; test: Inhibition of CrtN in Staphylococcus aureus USA400 MW2 assessed as bacterial death by measuring survival rate measured after 6 hrs by serial dilution method (reference value: 20.67%); outline: as §2
[5] = test system: Staphylococcus aureus subsp. aureus MW2; test: Inhibition of CrtN in Staphylococcus aureus USA400 MW2 assessed as H2O2-induced bacterial death by measuring fold reduction in survival rate at 1 uM preincubated for 24 hrs followed by H2O2 addition measured after 30 mins by serial dilution method; outline: as §1
[6] = test system: Staphylococcus aureus LAC; test: Inhibition of CrtN in Staphylococcus aureus USA300 LAC assessed as H2O2-induced bacterial death by measuring survival rate at 1 uM preincubated for 24 hrs followed by H2O2 addition measured after 30 mins by serial dilution method (reference value: 24%)
[7] = test system: Staphylococcus aureus subsp. aureus MW2; test: Inhibition of CrtN in Staphylococcus aureus USA400 MW2 assessed as H2O2-induced bacterial death by measuring survival rate at 1 uM preincubated for 24 hrs followed by H2O2 addition measured after 30 mins by serial dilution method (reference value: 26.3%)
[8] = Mean residence time (0 to infinity) in Sprague-Dawley rat at 5 mg/kg, iv after 24 hrs by LC/MS/MS analysis; format: ADME, organism-based; details: in vivo
Outline: (§3)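 Male SD rats (230-260 g), six in total; compound in 10% castor oil/water given once IV at 5 mg/kg or PO at 10 mg/kg. Blood sampled at various time points over 24 h, and drug concentration measured by LC-MS/MS.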

[9] = AUC (0 to t) in Sprague-Dawley rat at 5 mg/kg, iv after 24 hrs by LC/MS/MS analysis; format: ADME, organism-based; parameters: dose 5 mg/kg, time < 24 hr, route intravenous; details: in vivo; outline: as §3
[10] = AUC (0 to infinity) in Sprague-Dawley rat at 5 mg/kg, iv after 24 hrs by LC/MS/MS analysis; format: ADME, organism-based; parameters: dose 5 mg/kg, time infinity, route intravenous; details: in vivo; outline: as §3
[11] = Mean residence time (0 to t) in Sprague-Dawley rat at 5 mg/kg, iv after 24 hrs by LC/MS/MS analysis; format: ADME, organism-based; details: in vivo; outline: as §3
[12] = Half life in Sprague-Dawley rat at 10 mg/kg, po after 24 hrs by LC/MS/MS analysis; format: ADME, organism-based; details: in vivo; outline: as §3
[13] = Cmax in Sprague-Dawley rat at 10 mg/kg, po after 24 hrs by LC/MS/MS analysis; format: ADME, organism-based; parameters: dose 10 mg/kg, route oral; details: in vivo; outline: as §3
[14] = Tmax in Sprague-Dawley rat at 5 mg/kg, iv after 24 hrs by LC/MS/MS analysis; format: ADME, organism-based; details: in vivo
Outline: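 Male SD rats (230-260 g), six in total across routes. Single intravenous dose of 5 mg/kg in 10% castor oil/water. Blood sampled at various time points over 24 h. Compound concentration in blood quantified by LC-MS/MS.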

[15] = Cmax in Sprague-Dawley rat at 5 mg/kg, iv after 24 hrs by LC/MS/MS analysis; format: ADME, organism-based; parameters: dose 5 mg/kg, route intravenous; details: in vivo; outline: as §3
[16] = Tmax in Sprague-Dawley rat at 10 mg/kg, po after 24 hrs by LC/MS/MS analysis; format: ADME, organism-based; details: in vivo
Outline: (§4)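 Male SD rats (230-260 g), six in total across routes. Compound dissolved in 10% castor oil/water, given orally at 10 mg/kg, with an IV arm at 5 mg/kg for comparison. Blood sampled at various time points over 24 h. Blood concentrations measured by LC-MS/MS.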

Staphylococcus aureus [17] = test: Growth inhibition of Staphylococcus aureus USA300 LAC at 0.2 mM measured after overnight incubation; details: 200 µM
[18] = Mean residence time (0 to t) in Sprague-Dawley rat at 10 mg/kg, po after 24 hrs by LC/MS/MS analysis; format: ADME, organism-based; details: in vivo; outline: as §3
Staphylococcus aureus [19] = test: Growth inhibition of Staphylococcus aureus Mu50 at 0.2 mM measured after overnight incubation; details: 200 µM
[20] = AUC (0 to infinity) in Sprague-Dawley rat at 10 mg/kg, po after 24 hrs by LC/MS/MS analysis; format: ADME, organism-based; parameters: dose 10 mg/kg, time infinity, route oral; details: in vivo; outline: as §3
Staphylococcus aureus [21] = test: Growth inhibition of Staphylococcus aureus USA400 MW2 at 0.2 mM measured after overnight incubation; details: 200 µM
[22] = Oral bioavailability in Sprague-Dawley rat at 10 mg/kg after 24 hrs by LC/MS/MS analysis; format: ADME, organism-based; details: in vivo; outline: as §4
Staphylococcus aureus [23] = test: Growth inhibition of Staphylococcus aureus Newman at 0.2 mM measured after overnight incubation; details: 200 µM
[24] = AUC (0 to t) in Sprague-Dawley rat at 10 mg/kg, po after 24 hrs by LC/MS/MS analysis; format: ADME, organism-based; parameters: dose 10 mg/kg, time < 24 hr, route oral; details: in vivo; outline: as §3
[25] = Half life in Sprague-Dawley rat at 5 mg/kg, iv after 24 hrs by LC/MS/MS analysis; format: ADME, organism-based; details: in vivo; outline: as §3
[26] = Mean residence time (0 to infinity) in Sprague-Dawley rat at 10 mg/kg, po after 24 hrs by LC/MS/MS analysis; format: ADME, organism-based; details: in vivo; outline: as §3

CN(C/C=C/c1ccc(C(F)(F)F)cc1F)Cc1ccc2c(c1)CCO2.Cl
solubility [1]: 16300 µg/mL

CN(C/C=C/c1ccc(Cl)cc1)Cc1ccc2c(c1)CCCCC2.Cl
solubility [1]: 1200 µg/mL

CN(C/C=C/c1ccc(-c2ccccc2)cc1)Cc1ccc2c(c1)CCO2.O=C(O)/C=C\C(=O)O
solubility [1]: 1200 µg/mL

CC(=O)O.CN(C/C=C/C=C/c1ccc(-c2ccccc2)cc1)Cc1ccc2c(c1)OCCC2
solubility [1]: 4100 µg/mL

CN(C/C=C/C=C/c1ccc(-c2ccccc2)cc1)Cc1ccc2c(c1)OCCC2.O=C(O)C(O)C(O)C(=O)O
solubility [1]: 4600 µg/mL

CN(C/C=C/c1ccc(-c2ccccc2)cc1)Cc1ccc2c(c1)CCO2
fold change (FC) [2]: 10 | Survival [3]: 0.12% | Survival [4]: 0.2% | fold change (FC) [5]: 10

CN(C/C=C/c1ccc(C(F)(F)F)cc1)Cc1ccc2c(c1)CCO2.Cl
solubility [1]: 14600 µg/mL

CN(C/C=C/c1ccc(Br)cc1)Cc1ccc2c(c1)CCCCC2.Cl
solubility [1]: 600 µg/mL

CN(C/C=C/c1ccc(-c2ccccc2)cc1)Cc1ccc2c(c1)CCO2.O=C(O)CC(O)(CC(=O)O)C(=O)O
solubility [1]: 2300 µg/mL

CCOc1ccc(/C=C/CN(C)Cc2ccc3c(c2)CCO3)cc1.Cl
solubility [1]: 11600 µg/mL

CN(C/C=C/c1ccc(-c2ccccc2)cc1)Cc1ccc2c(c1)CCO2.O=P(O)(O)O
solubility [1]: 16200 µg/mL

CN(C/C=C/c1ccc(Cl)cc1)Cc1ccc2c(c1)OCCC2.Cl
solubility [1]: 11500 µg/mL

CN(C/C=C/c1ccc(-c2ccccc2)cc1)Cc1ccc2c(c1)CCO2.O=C(O)C(O)C(O)C(=O)O
solubility [1]: 5700 µg/mL

Br.CN(C/C=C/C=C/c1ccc(-c2ccccc2)cc1)Cc1ccc2c(c1)OCCC2
solubility [1]: 2800 µg/mL

CN(C/C=C/c1ccc(-c2ccccc2)cc1)Cc1ccc2c(c1)CCO2.O=C(O)CCC(=O)O
solubility [1]: 3300 µg/mL

CN(C/C=C/C=C/c1ccc(-c2ccccc2)cc1)Cc1ccc2c(c1)OCCC2.O=C(O)C(F)(F)F
solubility [1]: 1700 µg/mL

CN(C/C=C/C=C/c1ccc(-c2ccccc2)cc1)Cc1ccc2c(c1)OCCC2.O=S(=O)(O)O
solubility [1]: 1100 µg/mL

CC(=O)N[C@@H](CS)C(=O)O
Survival [6]: 54.7% | Survival [7]: 57%

Br.CN(C/C=C/c1ccc(-c2ccccc2)cc1)Cc1ccc2c(c1)CCO2
solubility [1]: 2200 µg/mL

COc1ccc(/C=C/CN(C)Cc2ccc3c(c2)CCCCC3)cc1.Cl
solubility [1]: 1400 to 4100 µg/mL

CN(C/C=C/C=C/c1ccc(-c2ccccc2)cc1)Cc1ccc2c(c1)OCCC2.O=C(O)CCC(=O)O
solubility [1]: 2300 µg/mL

CN(C/C=C/c1ccc(C(F)(F)F)cc1)Cc1ccc2c(c1)OCCC2.Cl
solubility [1]: 13200 µg/mL

CN(C/C=C/c1ccc(Cl)cc1)Cc1ccc2c(c1)CCCC2.Cl
solubility [1]: 1900 µg/mL

CN(C/C=C/C=C/c1ccc(-c2ccccc2)cc1)Cc1ccc2c(c1)OCCC2
fold change (FC) [2]: 10 | Survival [3]: 0.23% | Survival [4]: 0.53% | fold change (FC) [5]: 10

CN(C/C=C/C=C/c1ccc(-c2ccccc2)cc1)Cc1ccc2c(c1)OCCC2.O=P(O)(O)O
solubility [1]: 12900 µg/mL

CCOc1ccc(/C=C/CN(C)Cc2ccc3c(c2)OCCC3)cc1.Cl
solubility [1]: 10200 µg/mL

CN(C/C=C/c1ccc(-c2ccccc2)cc1)Cc1ccc2c(c1)CCO2.O=S(=O)(O)O
solubility [1]: 1800 µg/mL

CN(C/C=C/c1ccc(Br)cc1)Cc1ccc2c(c1)CCCC2.Cl
solubility [1]: 2000 µg/mL

CC(O)C(=O)O.CN(C/C=C/C=C/c1ccc(-c2ccccc2)cc1)Cc1ccc2c(c1)OCCC2
solubility [1]: 6500 µg/mL

CN(C/C=C/c1ccc(C(F)(F)F)cc1)Cc1ccc2c(c1)CCCC2.Cl
solubility [1]: 700 µg/mL

CN(C/C=C/c1ccc(C(F)(F)F)cc1)Cc1ccc2c(c1)CCCCC2.Cl
solubility [1]: 2600 µg/mL

CN(C/C=C/C=C/c1ccc(-c2ccccc2)cc1)Cc1ccc2c(c1)OCCC2.O=C(O)/C=C\C(=O)O
solubility [1]: 1300 µg/mL

CC(O)C(=O)O.CN(C/C=C/c1ccc(-c2ccccc2)cc1)Cc1ccc2c(c1)CCO2
solubility [1]: 6200 µg/mL

CN(C/C=C/c1ccc(-c2ccccc2)cc1)Cc1ccc2c(c1)CCO2.Cl
MRT inf [8]: 1.13 h | AUC(0-t) at 24 h [9]: 1330 ng·h/mL | AUC(0-inf) [10]: 1360 ng·h/mL | MRT last at 24 h [11]: 0.9 h | half-life [12]: 1.7 h | Cmax [13]: 41.8 ng/mL | Tmax [14]: 4.98 min | Cmax [15]: 2040 ng/mL | Tmax [16]: 2 h | growth inhibition (GI) (Staphylococcus aureus [17]): Non-Toxic | MRT last at 24 h [18]: 2.61 h | growth inhibition (GI) (Staphylococcus aureus [19]): Non-Toxic | AUC(0-inf) [20]: 177 ng·h/mL | growth inhibition (GI) (Staphylococcus aureus [21]): Non-Toxic | bioavailability [22]: 6.5% | growth inhibition (GI) (Staphylococcus aureus [23]): Non-Toxic | AUC(0-t) at 24 h [24]: 156 ng·h/mL | half-life [25]: 2.27 h | MRT inf [26]: 3.28 h | solubility [1]: 4400 µg/mL

CN(C/C=C/C=C/c1ccc(-c2ccccc2)cc1)Cc1ccc2c(c1)OCCC2.O=C(O)CC(O)(CC(=O)O)C(=O)O
solubility [1]: 1600 µg/mL

CN(C/C=C/c1ccc(C(F)F)cc1)Cc1ccc2c(c1)OCCC2.Cl
solubility [1]: 16300 µg/mL

COc1ccc(/C=C/CN(C)Cc2ccc3c(c2)CCCC3)cc1.Cl
solubility [1]: 900 µg/mL

CN(C/C=C/c1ccc(C(F)(F)F)cc1F)Cc1ccc2c(c1)OCCC2.Cl
solubility [1]: 15200 µg/mL

CC(=O)O.CN(C/C=C/c1ccc(-c2ccccc2)cc1)Cc1ccc2c(c1)CCO2
solubility [1]: 4700 µg/mL

CN(C/C=C/C=C/c1ccc(-c2ccccc2)cc1)Cc1ccc2c(c1)OCCC2.Cl
growth inhibition (GI) (Staphylococcus aureus [17]): Non-Toxic | growth inhibition (GI) (Staphylococcus aureus [19]): Non-Toxic | growth inhibition (GI) (Staphylococcus aureus [21]): Non-Toxic | growth inhibition (GI) (Staphylococcus aureus [23]): Non-Toxic | solubility [1]: 3800 µg/mL

CN(C/C=C/c1ccc(-c2ccccc2)cc1)Cc1ccc2c(c1)CCO2.O=C(O)C(F)(F)F
solubility [1]: 1500 µg/mL
